Only some compounds are listed: those with a hit (about 2.1% of all), similar ones and a draw of the others.
EBNA-1 inh = blocks EBNA-1 binding to DNA. 300,000 compounds, 0.34% hits. EBNA-1 DNA binding, fluorescence polarization. AID 1950. inhibition, % at 14.8 µM; in the data active = inhibition above about 28%
eIF4H FP inh = inhibitors of RNA binding by human eIF4H. eIF4H fluorescence polarization binding assay. inhibition, % at 35 µM. 290,000 compounds, 0.94% hits. AID 2012;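 also: calls also rest on retests at 20 µM and on dose response follow-up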
ZTA DNA inh = counter-screen for EBNA-1 inhibitors: inhibitors of Epstein-Barr virus ZTA | ZTA-DNA binding, fluorescence polarization | 320,000 compounds, 0.15% hits | inhibition, % at 11 µM; in the data active = inhibition above about 33%
PABP1 MLLE inh = inhibitors of microRNA-mediated deadenylation, human PABP1 MLLE binding. P11940. GST-MLLE / FITC-PAM2 fluorescence polarization. inhibition, % at 20 µM. 360,000 compounds, 0.36% hits. AID 588489; in the data active = inhibition above about 35%, passing the limit was not always enough;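 also: plate controls were DMSO wells with GST-MLLE for no effect and wells lacking GST-MLLE protein for full effect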
Target sequence (P11940 whole entry, looked up): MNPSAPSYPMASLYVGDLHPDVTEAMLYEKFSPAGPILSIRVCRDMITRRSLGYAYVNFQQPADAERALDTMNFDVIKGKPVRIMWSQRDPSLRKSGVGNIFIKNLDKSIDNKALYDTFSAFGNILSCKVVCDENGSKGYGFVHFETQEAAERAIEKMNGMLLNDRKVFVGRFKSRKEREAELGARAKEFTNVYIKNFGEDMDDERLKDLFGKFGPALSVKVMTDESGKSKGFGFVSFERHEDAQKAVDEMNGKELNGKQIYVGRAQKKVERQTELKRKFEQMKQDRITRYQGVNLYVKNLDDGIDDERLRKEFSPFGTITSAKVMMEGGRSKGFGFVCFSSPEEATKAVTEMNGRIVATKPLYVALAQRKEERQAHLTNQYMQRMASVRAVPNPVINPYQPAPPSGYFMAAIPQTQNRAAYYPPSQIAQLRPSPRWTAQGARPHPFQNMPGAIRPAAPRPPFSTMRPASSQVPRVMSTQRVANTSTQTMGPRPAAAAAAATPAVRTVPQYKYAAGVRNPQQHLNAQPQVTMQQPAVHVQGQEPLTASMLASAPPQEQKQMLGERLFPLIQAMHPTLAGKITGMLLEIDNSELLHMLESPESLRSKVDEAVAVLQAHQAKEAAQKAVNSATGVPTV
HCV NS3 hel inh = HCV NS3 helicase inhibition; NS3 helicase DNA unwinding, Cy5 molecular beacon fluorescence; inhibition, % at 10.9 µM; 290,000 compounds, 0.56% hits;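 active = inhibition above the mean of all tested compounds plus 3 SD, set per campaign, cut at about 35% in these data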;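 also: 0% = DMSO wells and 100% = thioflavine S control wells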
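Assay system: hepatitis C virus NS3 helicase domain fragment enzyme. Also added: annealed dual-labelled DNA beacon duplex, ATP-started. Timing: 1 h reaction at 25 °C, ATP-initiated. Technique: Cy5 fluorescence at 0 and 60 min, beacon hairpin quenching. Evaluation: % inhibition of unwinding. Replication: one well per compound.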
PABP polyA inh = blocks human PABP binding to poly(A) RNA. P11940. fluorescence polarization. inhibition, % at 35 µM. 290,000 compounds, 1% hits;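 also: calls also rest on retests at 20 µM and on dose response follow-up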
EBNA-1 inh conf = EBNA-1 (EBV) inhibition, confirmation | shares compounds with EBNA-1 inh | Recombinant EBNA-1 DBD, Cy5-DNA fluorescence polarization | inhibition, % at 14.8 µM | 830 compounds, 35% hits | AID 2292;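 active = mean inhibition across replicates above a set limit taken from the earlier primary screen, cut at about 28% in these data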;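 also: plate controls were EBNA-1 protein with DMSO for no effect and wells lacking EBNA-1 for full effect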
ZTA counter trip = ZTA (EBV) inhibition, triplicate counter-screen. Zta-ZRE DNA binding, Cy5 fluorescence polarization. 830 tested, under 10 active. shares compounds with EBNA-1 inh. AID 2328. inhibition, % at 11.1 µM;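 active = mean inhibition over triplicates above a set limit taken from the primary EBNA-1 screen, cut at about 37% in these data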;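 also: purified full length Zta protein with Cy5 labeled ZRE DNA probe; 0% = Zta with DMSO and 100% = wells lacking Zta protein; inhibitors lower polarization by freeing the labeled DNA probe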
* hit, by the source's call; · = no result given. Unless noted, no rule for the calls is given here.

SMILES | EBNA-1 inh | eIF4H FP inh | ZTA DNA inh | PABP1 MLLE inh | HCV NS3 hel inh | PABP polyA inh | EBNA-1 inh conf | ZTA counter trip
CN1CCC(=NNC(=O)C(=O)NC(C)(C)C)CC1 | -2 | -4 | 0 | -5 | -1 | -5 | · | ·
CC(C)N(C(=O)c1nn(C)c2c1CSc1ccccc1-2)C1CCCCC1 | 3 | -7 | 15 | 11 | 1 | 3 | · | ·
Cc1ccc2nc(SCC(=O)NCCc3ccccc3)nc(=O)n2c1 | -7 | · | -11 | 6 | · | · | · | ·
COc1ccc(-n2nc(C(=O)NCC(=O)NCc3cccc(F)c3)c3ccccc3c2=O)cc1Cl | 28* | 3 | 22 | 3 | 5 | -2 | -7 | 6
CS(=O)(=O)NNC(=O)c1csc(Cc2c(Cl)sc3ccc(Cl)cc23)n1 | 40* | 4 | 11 | -6 | -4 | -4 | 41* | 6
CCCCCn1c(=O)[nH]c2cc(C(=O)NCc3ccc4c(c3)OCO4)ccc2c1=O | 31* | -11 | -5 | 3 | -5 | -9 | 18 | 15
O=C(Nc1cccnc1Cl)c1cc(-c2ccc(F)cc2)on1 | -4 | -11 | -8 | 0 | 5 | 1 | · | ·
C=CCNC(=S)NNC(=O)c1ccccc1 | 77* | -10 | 4 | 0 | -1 | -7 | -3 | 7
COc1ccc(-c2cn3c(C)c(C(=O)NCc4ccc5c(c4)OCO5)sc3n2)cc1 | 80* | · | -13 | -4 | 3 | · | 126* | 13
O=C(CSc1nc2ccccc2s1)Nc1nccs1 | 65* | -8 | 1 | 13 | -5 | 1 | 11 | -1
Cc1ccc(C(C(=O)NC2CCCCC2)N(Cc2ccccc2)C(=O)Cc2c[nH]c3ccccc23)o1 (configuration not stated) | -13 | -5 | 7 | 3 | -10 | 5 | · | ·
O=C(Cn1nnc(-c2ccccc2NC(=O)c2ccccc2)n1)Nc1ccc2c(c1)OCCO2 | 61* | -5 | 10 | -1 | 6 | 8 | 60* | 4
Cc1ccc(NC(=O)c2cc(-c3ccccc3)nn2-c2ccccc2)cc1 | -5 | -2 | 4 | 5 | -9 | 15 | · | ·
Cc1ccc(NC(=O)CC2OC(=O)c3ccccc32)cc1S(=O)(=O)N1CCCCCC1 (configuration not stated) | · | · | -3 | 14 | · | · | · | ·
COc1ccc(CCNC(=O)/C=C/c2ccco2)cc1OC | -6 | 4 | -1 | -7 | 11 | 5 | · | ·
COc1ccc(S(=O)(=O)N2CCCCC2)cc1NC(=O)c1cccs1 | 35* | -3 | -8 | 11 | -1 | 8 | 32* | -1
C[C@H]1COC2=C1C(=O)C(=O)c1c2ccc2c1CCCC2(C)C | -5 | 60 | -1 | 19 | 27 | 44 | · | ·
Cc1cc(C)n(-c2ccc(Cl)c(C(=O)OCC(N)=O)n2)n1 | 36* | 5 | 10 | -6 | -3 | 2 | 12 | 7
CN1CCN(c2ccc(-c3cccc(NC(=O)COc4ccc(Cl)cc4Cl)c3)nn2)CC1 | 28* | · | 18 | 4 | · | · | 51* | -4
NS(=O)(=O)c1ccc(NC(=S)Nc2ccn(Cc3cccc4ccccc34)n2)cc1 | 29* | 3 | -1 | 32 | -2 | 17 | 34* | -4
CCOC(=O)c1ccc(NC(=O)Cn2c(-c3nonc3N)nc3ccccc32)cc1 | 31* | -9 | 27 | -12 | 9 | 2 | 32* | 19
CN(C)c1ccc(NC(=O)Cn2c(=O)n(Cc3ccccc3)c(=O)c3ccccc32)cc1 | 43* | -4 | 10 | -6 | -2 | -8 | 35* | 2
COc1ccc(OC)c(NC(=O)C2CCCN(S(=O)(=O)c3ccc(-n4cnnn4)cc3)C2)c1 (configuration not stated) | 49* | 0 | -11 | 1 | -12 | 2 | 41* | 10
CCn1nnc(-c2ccccc2NC(=O)c2cccc(-n3cnnn3)c2)n1 | 87* | -6 | -1 | -2 | 5 | 6 | 83* | 10
COCCn1c(SCC(=O)Nc2ccccc2F)nc2c([nH]c3ccccc32)c1=O | 0 | -10 | 15 | -6 | 7 | 4 | · | ·
SMILES | EBNA-1 inh | eIF4H FP inh | ZTA DNA inh | PABP1 MLLE inh | HCV NS3 hel inh | PABP polyA inh | EBNA-1 inh conf | ZTA counter trip
Cc1cc(C)n(-c2ccc(Cl)c(C(=O)OCC(=O)N3CCCCC3C)n2)n1 (configuration not stated) | 5 | -1 | 8 | -2 | · | -9 | · | ·
COc1cc(Cn2c(N)c(C#N)c3nc4ccccc4nc32)cc(OC)c1 | 92* | -3 | -7 | -7 | -13 | 1 | 25 | -3
Oc1c(Cl)cc(Cl)c2cccnc12 | · | 19 | · | 10 | 1 | -6 | · | ·
O=C(NCc1cccs1)c1ccc(N2CCCCC2)nc1 | -3 | -1 | 15 | 1 | -4 | 11 | · | ·
CC(=O)C(/C=N/c1cc(-c2ccc(C)cc2)nn1-c1ccccc1)=C(\C)O | 30* | -5 | -1 | 11 | -6 | -14 | 50* | 4
O=C(CSc1ncccc1-c1nc2ccccc2[nH]1)N1CCc2ccccc21 | 32* | 7 | -7 | -3 | 4 | 5 | 9 | 4
Cc1cccc(NC(=O)CN2C(=O)N/C(=C\c3ccc(N4CCOCC4)cc3)C2=O)c1 | 34* | -11 | 12 | -3 | 0 | -9 | 11 | 10
COc1ccc(/C=N/n2cnc3c([nH]c4ccccc43)c2=O)cc1CO | 29* | -10 | 18 | -4 | -2 | 4 | 24 | 5
CCC(c1nnnn1CS(=O)(=O)c1ccc(C)cc1)N1CCC(C(N)=O)CC1 (configuration not stated) | -1 | 4 | -10 | 1 | 4 | 6 | · | ·
CNc1nc(-c2c(C)[nH]c3ccc(OC)cc23)cs1 | -6 | -9 | -3 | -26 | 14 | 6 | · | ·
COc1cc(OC)c2ccc(=O)oc2c1C(CC(=O)N1CCCC(C)C1)c1ccc2c(c1)OCO2 (configuration not stated) | 5 | 71 | 15 | -13 | · | 27 | · | ·
COc1ccc2nc(NC(=O)CSc3nnc(C)s3)sc2c1 | 29* | -2 | -8 | 8 | -6 | 4 | 7 | -1
O=C(CCCCCn1c(=S)[nH]c2ccccc2c1=O)NCc1ccc2c(c1)OCO2 | 32* | -6 | 5 | -85 | 1 | 0 | 14 | -3
O=C(NCc1ccc2c(c1)OCO2)C1CCC(CNS(=O)(=O)c2ccc(Cl)cc2)CC1 (configuration not stated) | 30* | 5 | -2 | 14 | -6 | -1 | 63* | 8
CCOC(=O)CCSc1nc(-c2ccc3c(c2)OCO3)cc(C(F)(F)F)c1C#N | -3 | -6 | -4 | -5 | -4 | -5 | · | ·
CC[n+]1c(/C=C(\C)Nc2ccccc2)sc2ccccc21 | 0 | -7 | -8 | 6 | -2 | 6 | · | ·
O=C(CCn1c(=S)[nH]c2ccccc2c1=O)Nc1cccc(Cl)c1 | 28* | -5 | 7 | -88 | -1 | -4 | 15 | 5
